Experimental data from ChEMBL document CHEMBL1128731, “Furanfurin and thiophenfurin: two novel tiazofurin analogues. Synthesis, structure, antitumor activity, and interactions with inosine monophosphate dehydrogenase” (J Med Chem, 1995).

Key:
K562 [1] = test: Compound was tested for its effect on UDP ribonucleotide levels of K562 cell at 10 uM concentration; type: functional, Homo sapiens
Summary of the method: (§1)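 K562 cells (1×10^7) were treated with saline or agent for 2 h at 37 °C, harvested by centrifugation and washed with cold saline. They were extracted with cold 10% trichloroacetic acid, neutralized with 0.5 M tri-n-octylamine in freon, and analyzed by HPLC. Levels are in nmol/g and expressed as % of saline control. Significance was set at p < 0.05.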

K562 [2] = test: Compound was tested for its effect on UTP ribonucleotide levels of K562 cell at 10 uM concentration; type: functional, Homo sapiens; summary of the method: as §1
LoVo = test: Inhibitory concentration against LoVo human colon adenocarcinoma cell lines; type: functional, cell-based
Summary of the method: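 Cells in log phase plated with a range of drug concentrations (B16 5×10^3 cells/well; P388, L1210, LLC 10^4 cells/well; HL-60, K562, LoVo 2.5×10^5 cells/well). Growth read by modified MTT after 72 h drug contact at 37 °C. IC50 taken as the concentration reducing optical absorption by 50%, from Chou regression analysis. Maximum concentration tested 200 μM.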

K562 [3] = test: Compound was tested for its effect on IMPDH activity against K562 cells at 10 uM concentration; type: functional, Homo sapiens
Summary of the method: (§2)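 Log-phase K562 cells (1×10^6/mL) were exposed to saline or agent for 2 h at 37 °C, washed and lysed (Tris-HCl pH 7.4, NaCl, MgCl2, 0.5% NP-40, aprotinin). The cleared supernatant was incubated 30 min at 37 °C with 286 μM [2,8-3H]IMP and 1 mM NAD. Tritium release was counted by scintillation. Activity is nmol XMP/h/mg protein, also given as % of control.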

K562 [4] = test: Compound was tested for its effect on ADP ribonucleotide levels of K562 cell at 100 uM concentration; type: functional, Homo sapiens; summary of the method: as §1
Mus musculus [5] = test: Compound was tested for ratio of survival time of treated to control mice x100 at 400 mg/kg dose; type: functional
Summary of the method: (§3)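 Female BD2F1 mice (8 weeks old, 20–22 g), eight per group, injected ip with 10^5 L1210 leukemia cells on day 0. Starting 24 h later, drug dissolved in 0.9% NaCl given ip once daily for 9 consecutive days. % T/C = survival time of treated/control mice × 100. Body weight change tracked from start to end of treatment.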

K562 [6] = test: compound was tested for its effect on IMPDH activity against K562 cells at 50 uM concentration; type: functional, Homo sapiens
Summary of the method: (§4)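 K562 cells (1×10^6/mL, log phase) exposed 2 h at 37 °C to 10, 50 or 100 μM drug, or to saline. Cells washed and lysed in Tris-HCl pH 7.4/NaCl/MgCl2/NP-40/aprotinin, and the 13000g supernatant used as enzyme. Enzyme incubated 30 min at 37 °C with 286 μM [2,8-3H]IMP and 1 mM NAD. Tritium release counted; activity in nmol XMP/h/mg protein, as % of saline control.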

K562 [7] = test: Compound was tested for its effect on UDP ribonucleotide levels of K562 cell at 50 uM concentration; type: functional, Homo sapiens; summary of the method: as §1
Mus musculus [8] = test: Average weight change of mice from onset to termination of drug treatment at 6.2 mg/kg dose; type: functional
Summary of the method: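 Female BD2F1 mice (8 weeks, 20–22 g), eight per group, injected ip with 10^5 L1210 cells on day 0. From 24 h later, drug in 0.9% NaCl was given ip once daily for 9 days. Body weight change was averaged from onset to termination of treatment. Early deaths from toxicity were recorded.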

K562 [9] = test: Compound was tested for its effect on CDP ribonucleotide levels of K562 cell at 50 uM concentration; type: functional, Homo sapiens; summary of the method: as §1
K562 [10] = test: compound was tested for its effect on IMPDH activity against K562 cells at 10 uM concentration; type: functional, Homo sapiens; summary of the method: as §4
K562 [11] = test: Compound was tested for its effect on ATP ribonucleotide levels of K562 cell at 100 uM concentration; type: functional, Homo sapiens; summary of the method: as §1
[12] = IC50 ratio against bone marrow samples to HL-60; type: functional
Summary of the method: (§5)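 Antiproliferative assay scoring [125I]-5-iodo-2'-deoxyuridine incorporation into DNA after 72 h drug–cell contact. Run on normal human bone marrow from five donors and in three assays on HL-60. Ratio is antilog(mean log IC50 or IC90) on bone marrow over the same on HL-60. Range limits are antilog(mean log IC50 ± 2SD).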

K562 [13] = test: Compound was tested for its effect on IMPDH activity against K562 cells at 50 uM concentration; type: functional, Homo sapiens; summary of the method: as §2
Mus musculus [14] = test: Compound was tested for ratio of survival time of treated to control mice x100 at 100 mg/kg dose; type: functional; summary of the method: as §3
HL-60 = test: Inhibitory concentration against human HL-60 cell line(activity expressed as range); type: functional, cell-based; summary of the method: as §5
K562 [15] = test: Compound was tested for its effect on UMP ribonucleotide levels of K562 cell at 10 uM concentration; type: functional, Homo sapiens; summary of the method: as §1
Homo sapiens = species on record: Homo sapiens; test: Inhibitory concentration range against human bone marrow; type: functional, organism-based; summary of the method: as §5
K562 [16] = test: Compound was tested for its effect on ADP ribonucleotide levels of K562 cell at 10 uM concentration; type: functional, Homo sapiens; summary of the method: as §1
K562 [17] = test: Compound was tested for its effect on IMP ribonucleotide levels of K562 cell at 10 uM concentration; type: functional, Homo sapiens; summary of the method: as §1
K562 [18] = test: compound was tested for its effect on IMPDH activity against K562 cells at 100 uM concentration; type: functional, Homo sapiens; summary of the method: as §4
K562 [19] = test: Compound was tested for its effect on GMP ribonucleotide levels of K562 cell at 10 uM concentration; type: functional, Homo sapiens; summary of the method: as §1
K562 [20] = test: Compound was tested for its effect on UTP ribonucleotide levels of K562 cell at 50 uM concentration; type: functional, Homo sapiens; summary of the method: as §1
K562 [21] = test: Compound was tested for its effect on GDP ribonucleotide levels of K562 cell at 10 uM concentration; type: functional, Homo sapiens; summary of the method: as §1
K562 [22] = test: Compound was tested for its effect on NAD ribonucleotide levels of K562 cell at 50 uM concentration; type: functional, Homo sapiens; summary of the method: as §1
K562 [23] = test: Compound was tested for its effect on CDP ribonucleotide levels of K562 cell at 10 uM concentration; type: functional, Homo sapiens; summary of the method: as §1
K562 [24] = test: Compound was tested for its effect on CTP ribonucleotide levels of K562 cell at 50 uM concentration; type: functional, Homo sapiens; summary of the method: as §1
K562 [25] = test: Compound was tested for its effect on UDP ribonucleotide levels of K562 cell at 100 uM concentration; type: functional, Homo sapiens; summary of the method: as §1
K562 [26] = test: Compound was tested for its effect on GMP ribonucleotide levels of K562 cell at 50 uM concentration; type: functional, Homo sapiens; summary of the method: as §1
K562 [27] = test: Compound was tested for its effect on GTP ribonucleotide levels of K562 cell at 100 uM concentration; type: functional, Homo sapiens; summary of the method: as §1
K562 [28] = test: Compound was tested for its effect on CTP ribonucleotide levels of K562 cell at 100 uM concentration; type: functional, Homo sapiens; summary of the method: as §1

## NC(=O)c1csc([C@@H]2O[C@H](CO)[C@@H](O)[C@H]2O)c1
K562 [1]
  Control: 134%
K562 [2]
  Control: 91%
LoVo
  IC50: 102 µM
K562 [3]
  Activity: 2.8
K562 [4]
  Control: 105%
Mus musculus [5]
  T/C: <100%
K562 [6]
  Control: 37%
K562 [7]
  Control: 134%
Mus musculus [8]
  Change: 8.5%
K562 [9]
  Control: 82%
K562 [10]
  Control: 56%
K562 [11]
  Control: 81%
[12]
  Ratio: 21.9
K562 [13]
  Activity: 1.85
Mus musculus [14]
  T/C: <100%
HL-60
  IC50: 2.4 µM
K562 [15]
  Control: 110%
Homo sapiens
  IC50: 21.6 µM
K562 [16]
  Control: 122%
K562 [17]
  Control: 314%
K562 [18]
  Control: 22%
K562 [19]
  Control: 98%
K562 [20]
  Control: 99%
K562 [21]
  Control: 97%
K562 [22]
  Control: 66%
K562 [23]
  Control: 84%
K562 [24]
  Control: 32%
K562 [25]
  Control: 131%
K562 [26]
  Control: 90%
K562 [27]
  Control: 58%
K562 [28]
  Control: 32%
